# Screening results as filed in PubChem BioAssay.
# Shown are actives, neighbours in structure and some others; about 1.9% of the full set was active somewhere.
# Scp1 inh: Scp-1 (human) phosphatase inhibition | Recombinant Scp1, phosphopeptide, malachite green phosphate absorbance | inhibition, % at 20 µM | hit rate 0.88% among 340,000 | AID 493091;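 active = inhibition above about 50% at 20 µM, limit read from the data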;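 also: plate controls were DMSO wells with enzyme for no effect and wells lacking enzyme for full effect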
#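 System: SCP-1 catalytic domain; Reagent: Phospho 17-mer peptide substrate; Doses: one concentration, 20 µM, with 1.0% DMSO; Incubation: 45 min room-temperature reaction, 5 min colour, 30 min stabiliser; Signal: Phosphate-binding colour reagent, absorbance read at 630 nm.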
# DNMT1 inh: blocks human DNA methyltransferase DNMT1; DNMT1 molecular beacon, Hinp1I cleavage, fluorescence; hit rate 0.83% among 360,000; inhibition (reported as % activation of signal), % at 10 µM; P26358; in the data active = inhibition above about 50%
# Target sequence (P26358 504-1616 limits assumed): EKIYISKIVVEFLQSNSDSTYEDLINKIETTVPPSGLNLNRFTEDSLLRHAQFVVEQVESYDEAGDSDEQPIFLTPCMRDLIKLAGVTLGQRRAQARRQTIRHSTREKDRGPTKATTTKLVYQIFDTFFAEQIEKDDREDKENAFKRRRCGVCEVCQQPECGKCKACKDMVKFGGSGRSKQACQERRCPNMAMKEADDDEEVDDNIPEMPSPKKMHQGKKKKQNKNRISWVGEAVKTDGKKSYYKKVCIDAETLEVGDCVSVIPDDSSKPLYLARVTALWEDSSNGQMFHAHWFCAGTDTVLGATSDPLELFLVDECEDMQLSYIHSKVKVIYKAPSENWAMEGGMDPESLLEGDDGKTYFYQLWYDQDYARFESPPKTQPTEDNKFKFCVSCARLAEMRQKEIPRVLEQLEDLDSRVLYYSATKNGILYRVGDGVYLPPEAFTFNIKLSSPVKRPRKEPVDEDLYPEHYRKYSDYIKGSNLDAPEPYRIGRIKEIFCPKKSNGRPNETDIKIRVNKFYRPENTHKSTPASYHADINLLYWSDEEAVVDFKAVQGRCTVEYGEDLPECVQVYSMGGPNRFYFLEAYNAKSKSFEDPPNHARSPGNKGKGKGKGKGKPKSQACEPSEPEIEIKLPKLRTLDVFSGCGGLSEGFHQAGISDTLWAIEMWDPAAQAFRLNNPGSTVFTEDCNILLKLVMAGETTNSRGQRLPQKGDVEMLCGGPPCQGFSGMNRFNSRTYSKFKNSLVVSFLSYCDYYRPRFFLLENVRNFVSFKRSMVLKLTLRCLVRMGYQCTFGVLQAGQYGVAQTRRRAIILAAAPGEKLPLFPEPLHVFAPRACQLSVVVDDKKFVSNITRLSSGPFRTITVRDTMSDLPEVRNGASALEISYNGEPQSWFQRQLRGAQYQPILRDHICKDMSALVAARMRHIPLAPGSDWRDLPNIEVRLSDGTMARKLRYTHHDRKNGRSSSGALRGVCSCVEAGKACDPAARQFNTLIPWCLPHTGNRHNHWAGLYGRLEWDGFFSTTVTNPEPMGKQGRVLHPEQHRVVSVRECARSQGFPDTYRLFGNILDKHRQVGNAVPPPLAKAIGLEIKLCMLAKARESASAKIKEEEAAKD
# CSN deneddyl inh: blocks human CSN-mediated cullin deneddylation; AID 651999; Q92905; inhibition, % at 12.5 µM; hit rate 0.38% among 360,000; Purified CSN, SCF-Nedd8-OG deneddylation, fluorescence polarization;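 active = pattern-corrected inhibition above about 35%, with an unprinted fluorescence ratio check between 0.5 and 1.5, limit read from the data, passing the limit was not always enough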;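 also: 0% = enzyme with substrate and 100% = substrate without enzyme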
#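 Assay system: HEK293T-derived human Csn5 enzyme; quantity: 0.24 nM enzyme; medium: Tris/NaCl/DTT buffer, pH 7.5; also added: substrate SCFSkp2-Nedd8OG, 10 nM; doses: 12.5 µM compound; schedule: 90 min reaction at room temperature; signal: FP; read-out: % inhibition of substrate cleavage by Csn5; benchmarks: substrate-only high control, full reaction low control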
# SUMO1 PPI mod: SUMO1-SIM interaction modulation; inhibition, % at 20 µM; P63165; SUMO1 binding to a labelled peptide, TR-FRET, 1 h; hit rate 0.33% among 360,000; in the data active = inhibition above about 37%
# LMPTP block: blocks human LMPTP phosphatase; P24666; recombinant LMPTP-A, OMFP fluorogenic substrate, fluorescence intensity; inhibition, % at 20 µM; hit rate 0.22% among 360,000; AID 651560;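 active = compounds that cut the enzyme signal by at least half of the control window in the single-dose screen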;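 also: plate controls were DMSO wells with enzyme plus substrate for no effect and substrate without enzyme for full effect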
#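 Test system: LMPTP-A phosphatase enzyme. Amount: LMPTP-A at 0.625 nM final in the reaction. Reagent: OMFP substrate, 400 µM final. Times: 50 min at room temperature. Signal: endpoint fluorescence intensity from OMFP dephosphorylation. Read-out basis: % inhibition. Benchmarks: no-enzyme and uninhibited controls.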
# STEP inh: blocks human striatal-enriched tyrosine phosphatase; recombinant STEP, OMFP fluorogenic substrate, fluorescence; P54829; hit rate 0.25% among 360,000; inhibition, % at 20 µM; AID 588621;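 active = inhibition at 20 µM, scaled per plate between control wells, above about 37%, limit read from the data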;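 also: 0% = DMSO with enzyme and substrate and 100% = substrate only without enzyme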
#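 Assay system: isolated STEP enzyme. Buffer or medium: pH 6.0 Bis-Tris with DTT and Tween 20. Also added: fluorogenic phosphatase substrate OMFP at 25 µM final. Dosing: 20 µM, 1% DMSO. Timing: 20 min reaction, room temperature, in the dark. Measured by: fluorescence intensity, excitation 480 nm, emission 540 nm. Evaluation: normalized % inhibition.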
# * marks the source's active call; other numbers are inactive results; / = not tested or not shown.
SMILES,Scp1 inh,DNMT1 inh,CSN deneddyl inh,SUMO1 PPI mod,LMPTP block,STEP inh
COc1ccc(F)cc1S(=O)(=O)Nc1ccncc1,-4.7,3.0,6.4,5.4,-0.9,-3.4
CC(=O)OCC1=C(C(=O)O)N2C(=O)[C@@H](NC(=O)CSc3ccncc3)[C@H]2SC1,76.5*,44.6,6.4,15.0,2.1,4.3
O=C(COc1ccccc1)Nc1sc2c(c1C(=O)NCc1cccnc1)CCCC2,6.7,29.7,40.9*,-4.4,51.3*,4.5
Cc1oc(C)c2c(=O)ccc3c(c12)OC(N)=C(C#N)C3c1ccccc1 (stereo not drawn),-3.2,14.0,10.4,12.4,3.4,-0.6
CCOC(=O)c1ccc(-n2c(CCC(=O)O)ccc2-c2ccc(F)cc2)cc1,6.3,-2.8,42.1*,3.6,-0.4,3.2
Cc1ccc(S(=O)(=O)N2CCOC2CNC(=O)C(=O)NCCN(C)C)cc1 (stereo not drawn),-5.5,1.0,0.2,-2.8,-3.4,0.4
Cn1c(/N=C/c2c(O)ccc3ccccc23)nc2ccccc21,-4.3,4.0,2.8,81.7*,2.8,0.5
Nc1nn(-c2cccc(F)n2)cc1-c1ccccc1,-3.3,2.2,1.0,46.7*,0.8,-1.1
O=C(Nc1ccc(-c2nc3ccccc3o2)cc1)c1ccc(N2CCOCC2)c([N+](=O)[O-])c1,-8.4,-11.6,-2.7,-4.9,1.6,-2.3
Cc1cccc(Nc2nnc(SCC(=O)c3c(N)n(C4CC4)c(=O)[nH]c3=O)s2)c1,-3.3,2.0,-2.5,1.1,2.1,-1.1
Cc1cc(=O)oc2cc(NC(=O)c3ccccc3OC(F)F)ccc12,-4.4,-9.0,-3.5,1.1,0.9,0.2
CCC(CO)Oc1cc(NC(=O)c2ccccc2C)c2ncn(C(C)C)c2c1 (stereo not drawn),-5.9,-45.9,4.8,50.0*,-2.1,-3.0
COc1ccc(Cn2c(=N)c(C(=O)NC3CCCCC3)cc3c(=O)n4ccccc4nc32)cc1,16.8,-2.6,1.9,-31.4,2.2,3.9
CCc1ccc(CN(C)C(=O)C2=CC=CN3CCS(=O)(=O)N=C23)cc1,-4.8,3.3,6.3,4.8,-1.1,-0.7
CN1CCN(Cc2cc(=O)oc3cc4c(cc23)CCC4)CC1,-8.5,4.7,5.4,-1.8,-2.0,-2.2
O=C(O)CCCCCN1C(=O)/C(=C\c2ccncc2)SC1=S,1.5,-2.5,7.2,-10.1,-0.3,3.1
COc1ccc(/C=N/n2cnc3c([nH]c4ccc(C)cc43)c2=O)cc1CN1CCCC1,-6.8,8.4,6.3,-14.8,13.7,-0.8
COc1ccc(Sc2ccc(/C=C3\C(=O)NN(c4ccccc4)C3=O)o2)cc1,35.2,55.6*,8.4,7.3,4.4,7.5
C#CCOCCOCCOCCNc1nc(N2CCN(C(=O)CCCCCCCCCCNC(=O)[C@H](CCCCN)n3cc(C[C@@H](C)CC)nn3)CC2)nc(N2CCN(C(=O)CCCCCCCCCCNC(=O)[C@@H]([C@H](C)O)n3cc(C)nn3)CC2)n1,37.6,-147.8,66.1*,69.8*,6.8,7.7
O=C(CSc1nnc(CNC(=O)c2ccccc2F)o1)NCc1ccco1,12.7,0.3,39.8*,-5.5,-0.9,-0.4
Cc1ccccc1CN1C(=O)C(C)Sc2ccc(-c3ccco3)cc21 (stereo not drawn),/,58.0*,29.6,6.5,1.3,1.6
CC(C)c1ccc(S(=O)(=O)N2CCN(CC(=O)c3ccc(O)c(O)c3)CC2)cc1,/,3.6,-4.2,-3.0,67.8*,1.8
